Assay results collected from several papers.
Protocols differ between the studies behind these lines.

COc1ccc2nc(-c3ccccn3)c(N(C)c3ccc(F)cc3)n2c1 — AUC(0-inf) (male CD-1 mouse, plasma; oral, 50 mg/kg, fasted): 969 ng·h/mL
COc1nc(-c2cc(C)c(N[C@@H](C)c3ccc(F)cc3)nn2)ccc1-n1cnc(C)c1 — AUC(0-inf) (male CD-1 mouse, plasma; intravenous, 1 mg/kg, single dose): 4280 ng·h/mL
CC(C)(C)c1ccc(O)c(CN(Cc2cc(C(C)(C)C)ccc2O)C2CCC(NC(N)=O)CC2)c1 (stereo not shown) — AUC(0-inf) (male C57BL/6 mouse, plasma; intraperitoneal, 25 mg/kg, single dose): 16600 ng·h/mL
Cc1ccc(NC(=O)c2ccc(CN3CCN(C)CC3)cc2)cc1Nc1nccc(-c2cncc(-c3oncc3C)c2)n1 — AUC(0-inf) (male C57BL/6 mouse, brain; oral, 100 mg/kg/day): 1200 ng·h/mL
COc1cc(OC)c2nccc(N3CCc4c(cc(Cn5ccnc5)cc4-c4cn(C)nc4C(F)(F)F)C3=O)c2c1 — AUC(0-inf) (male CD-1 mouse, plasma; oral, 50 mg/kg): 60600 ng·h/mL
Cc1cc(NC(=O)c2cccc3cc(-c4cccc5[nH]nc(N)c45)ccc23)ccc1F — AUC(0-inf) (male CD-1 mouse, plasma; oral, 10 mg/kg): 4940 ng·h/mL
COc1ccc2nccc(N3CCc4c(cc(Cn5ccnc5)cc4-c4cn(C)nc4C(F)(F)F)C3=O)c2c1 — AUC(0-inf) (male CD-1 mouse, plasma; oral, 50 mg/kg): 33800 ng·h/mL
CC[C@H](C)[C@@H]1NC(=O)[C@@](C)(NC(=O)[C@H](CCCNC(=N)N)NC(=O)[C@H](CC(C)C)NC(=O)[C@@H](NC(=O)[C@H](CCC(N)=O)NC(=O)[C@H](CC(C)C)NC(C)=O)[C@@H](C)O)CCCC=CCCC[C@@](C)(C(=O)N[C@@H](CC(C)C)C(=O)N[C@@H](Cc2ccc3ccccc3c2)C(N)=O)NC(=O)[C@H](CCCNC(=N)N)NC(=O)[C@H](CCC(N)=O)NC1=O — AUC(0-inf) (male BALB/c mouse, plasma; intravenous, 10 mg/kg): 233000 ng·h/mL
Cc1nc(-c2cnc(NC(C)C)n(C)c2=O)ccc1Oc1ccnc(-c2cnn(C)c2)c1 — AUC(0-inf) (female mouse, plasma; oral, 15 mg/kg, single dose): 127000 ng·h/mL
CNCCN(C)c1cc(C#N)cc(CCc2cc(C)cc(N)n2)c1 — AUC(0-inf) (male BALB/c mouse, plasma; oral, 10 mg/kg): 182 ng·h/mL
CN1C(=O)c2ccccc2[S@+]([O-])c2ccc(C(=O)NCCc3cccs3)cc21 — AUC(0-inf) (male C57BL/6 mouse, plasma; intraperitoneal, 30 mg/kg, single dose): 7840 ng·h/mL
Cc1ccc2cncc(N3CCc4c(cc(Cn5ccnc5)cc4-c4cn(C)nc4C(F)(F)F)C3=O)c2c1 — AUC(0-inf) (male CD-1 mouse, plasma; oral, 10 mg/kg): 4460 ng·h/mL
CC=Cc1ccc(O)c(OC)c1 — AUC(0-inf) (mouse, plasma; intranasal, 100 mg/kg): 10100 ng·h/mL
CCNc1nc2c(c(N3CC(=O)Nc4cc(OC)ccc43)n1)CCC2 — AUC(0-inf) (female C57BL/6 mouse, plasma; intravenous, 4 mg/kg, single dose): 620 ng·h/mL
Cc1cc(Nc2ccc(S(F)(F)(F)(F)F)cc2)n2ccnc2n1 — AUC(0-inf) (male Swiss mouse, plasma; oral, 100 mg/kg, single dose): 154 µM·h
Cc1noc(C)c1-c1ccc2nc(-c3cnn(CCO)c3)nc(N3CCOCC3c3ccccc3)c2c1 (stereo not shown) — AUC(0-inf) (CD-1 mouse, plasma; intravenous, 2 mg/kg): 1760 ng·h/mL
CNC(=O)c1cc(OC)cc2c(N3CCc4c(cc(Cn5ccnc5)cc4-c4cn(C)nc4C(F)(F)F)C3=O)ccnc12 — AUC(0-inf) (male CD-1 mouse, plasma; oral, 50 mg/kg): 145000 ng·h/mL
COc1nc(-c2cc(C)c(N[C@@H](C)c3cc(F)cc(F)c3)nn2)ccc1-n1cnc(C)c1 — AUC(0-inf) (male CD-1 mouse, plasma; oral, 5 mg/kg, single dose): 13800 ng·h/mL
CCc1cc(C(=O)NC)c2nccc(N3CCc4c(cc(Cn5ccnc5)cc4-c4cn(C)nc4C(F)(F)F)C3=O)c2c1 — AUC(0-inf) (male CD-1 mouse, plasma; intravenous, 3 mg/kg): 4180 ng·h/mL
c1ccc(-c2nc(N3CCC(c4ccccn4)C3)c3ccccc3n2)nc1 (stereo not shown) — AUC(0-inf) (female BALB/c mouse, plasma; oral, 50 mg/kg): 10500 ng·h/mL
CCc1cc(OC)c2nccc(N3CCc4c(cc(Cn5ccnc5)cc4-c4cn(C)nc4C(F)(F)F)C3=O)c2c1 — AUC(0-inf) (male CD-1 mouse, plasma; oral, 50 mg/kg): 108000 ng·h/mL
COc1cc2c(Nc3ccc(Cl)c(Cl)c3F)ncnc2cc1OC[C@@H]1C[C@@H]2CN(C)C[C@@H]2C1 — AUC(0-inf) (FVB mouse, plasma; oral, 70 mg/kg, single dose): 83000 ng·h/mL
